Assay results published in PubChem BioAssay AID504667 (Broad Institute, 2011).
“And” between values parts separate entries of the source, which are not always exact repeats. Identical values can stand only once. Inconclusive results are not listed. The source made the active and inactive calls.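 Rule for the calls: active = signal drops with a fitted half-maximal dose within ten times the top tested dose, in every replicate test; inconclusive = replicate tests disagree, or flat partial drop, or poor fit; inactive = the rest, including effects in the wrong direction.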

Assays:
[1] = test system: HMLE_shECad viability, CellTiter-Glo luminescence, 72 h; assay: growth inhibition of breast cancer stem-like cells, dose response, cell-based, HMLE_shECad, CellTiter-Glo luminescence, dry powder, set 6 (AID 504667)
Summary of the method: (§1)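 Measured by: CellTiter-Glo ATP luminescence, reagent diluted 1:3 in PBS, 12 min / System: HMLE_shECad cells, stable E-cadherin knockdown, EMT-induced, CSC-like / Schedule: ≥4 h cell attachment, ~72 h compound exposure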

[2] = as above; settings: HMLE_shECad viability, CellTiter-Glo luminescence, 72 h
Summary of the method: as §1

Structure (SMILES): Cc1csc(NC(=O)c2ccc(COc3cccc(F)c3)o2)n1
- AC50 [1]: 3.25 µM

Structure (SMILES): Cc1csc(NC(=O)c2cocc2COc2ccccc2)n1
- activity change, negative = inhibition ([2]; at 30 µM (top of the series)): -3.35% (inactive)

Structure (SMILES): CC(C)Cc1ccc(/C=C/C(=O)NC2=NCCS2)cc1
- AC50 [1]: 0.386 µM

Structure (SMILES): Cc1ccc(OCc2ccc(C(=O)Nc3nc(C)cs3)o2)cc1
- AC50 [1]: 2.04 µM

Structure (SMILES): C/C(=C\C(=O)NC1=NCCS1)c1ccc(CC(C)C)cc1
- activity change, negative = inhibition ([2]; at 19.5 µM (top of the series)): -2.19% (inactive)

Structure (SMILES): Cc1csc(NC(=O)c2ccc(COc3ccccn3)o2)n1
- AC50 [1]: 9.4 µM

Structure (SMILES): CCc1ccc(/C=C/C(=O)NC2=NCCS2)cc1
- AC50 [1]: 2.33 µM

Structure (SMILES): COc1ccc(/C=C/C(=O)NC2=NCCS2)c(OC)c1
- AC50 [1]: 10.4 µM

Structure (SMILES): Cc1ccc2cc(C(=O)NC3=NCCS3)n(C)c2c1
- activity change, negative = inhibition ([2]; at 30 µM (top of the series)): -5.01% (inactive)

Structure (SMILES): COc1ccc(OC)c2sc(NC(=O)c3ccc(COc4ccccc4)o3)nc12
- activity change, negative = inhibition ([2]; at 30 µM (top of the series)): -5.85% (inactive)

Structure (SMILES): COc1ccc(OCc2ccc(C(=O)Nc3nc(C)cs3)o2)c(F)c1
- AC50 [1]: 3.35 µM

Structure (SMILES): Cc1csc(NC(=O)c2ccc(COc3cc(Cl)ccc3Cl)o2)n1
- AC50 [1]: 0.024 µM

Structure (SMILES): O=C(COc1c(Cl)cc(Cl)cc1Cl)N/N=C/c1ccc[nH]1
- AC50 [1]: 1.51 µM

Structure (SMILES): N#Cc1ccc(/C=C/C(=O)NC2=NCCS2)cc1
- AC50 [1]: 24.6 µM

Structure (SMILES): Cc1cccc(OCc2ccc(C(=O)Nc3nc(C)cs3)o2)c1
- AC50 [1]: 0.123 µM and 0.596 µM

Structure (SMILES): CNC(=O)c1csc(NC(=O)c2ccc(COc3ccccc3)o2)n1
- activity change, negative = inhibition ([2]; at 19.5 µM (top of the series)): -0.72% (inactive)

Structure (SMILES): Cc1csc(NC(=O)c2ccc(COc3ccccc3F)o2)n1
- AC50 [1]: 0.007 µM

Structure (SMILES): Cc1csc(NC(=O)c2ccc(COc3ccccc3)o2)n1
- AC50 [1]: 1.05 µM

Structure (SMILES): O=C(COc1ccc(Cl)cc1Cl)N/N=C/c1ccc[nH]1
- AC50 [1]: 3.8 µM

Structure (SMILES): Cc1csc(NC(=O)c2ccc(COC3CCCCC3)o2)n1
- AC50 [1]: 13.6 µM

Structure (SMILES): Cc1csc(NC(=O)c2ccc(COCc3ccccc3)o2)n1
- AC50 [1]: 4.92 µM

Structure (SMILES): Cc1csc(NC(=O)c2ccc(COc3cccc(Cl)c3)o2)n1
- AC50 [1]: 0.5 µM

Structure (SMILES): Cc1csc(NCc2ccc(COc3ccccc3)o2)n1
- AC50 [1]: 28.8 µM

Structure (SMILES): CCOc1cccc(OCc2ccc(C(=O)Nc3nc(C)cs3)o2)c1
- AC50 [1]: 0.896 µM

Structure (SMILES): O=C(Nc1nncs1)c1ccc(COc2ccccc2)o1
- activity change, negative = inhibition ([2]; at 19.5 µM (top of the series)): -0.185% (inactive)

Structure (SMILES): Cc1csc(NC(=O)c2ccc(COc3cccc(Oc4ccccc4)c3)o2)n1
- AC50 [1]: 0.388 µM

Structure (SMILES): Cc1csc(NC(=O)c2ccc(COC(C)(C)C)o2)n1
- activity change, negative = inhibition ([2]; at 19.5 µM (top of the series)): -7.02% (inactive)

Structure (SMILES): CC(C)c1ccc(/C=C/C(=O)N(C)C2=NCCS2)cc1
- AC50 [1]: 20.9 µM

Structure (SMILES): CC(C)c1ccc(/C=C/C(=O)NC2=NCCS2)cc1
- AC50 [1]: 3.23 µM

Structure (SMILES): CC(C)c1ccc(/C=C/C(=O)Nc2cncs2)cc1
- AC50 [1]: 6.44 µM

Structure (SMILES): N#Cc1csc(NC(=O)c2ccc(COc3ccccc3)o2)n1
- AC50 [1]: 13.7 µM

Structure (SMILES): Cc1csc(NC(=O)c2ccc(COc3ccccc3S(C)(=O)=O)o2)n1
- AC50 [1]: 20.9 µM

Structure (SMILES): O=C(Nc1nc2cc(F)ccc2s1)c1ccc(COc2ccccc2)o1
- activity change, negative = inhibition ([2]; at 30 µM (top of the series)): -21.2% (inactive)

Structure (SMILES): O=C(Nc1nc(C(F)(F)F)cs1)c1ccc(COc2ccccc2)o1
- AC50 [1]: 13.8 µM

Structure (SMILES): COc1cccc(OCc2ccc(C(=O)Nc3nc(C)cs3)o2)c1
- AC50 [1]: 0.223 µM

Structure (SMILES): Cc1csc(NC(=O)c2ccoc2COc2ccccc2)n1
- AC50 [1]: 16.6 µM

Structure (SMILES): CCN(CC)C(=O)c1ccc(COc2ccccc2)o1
- activity change, negative = inhibition ([2]; at 19.5 µM (top of the series)): -1.82% (inactive)

Structure (SMILES): Cc1csc(NC(=O)c2ccc(COC3CCCC3)o2)n1
- AC50 [1]: 28.3 µM

Structure (SMILES): Cc1csc(NC(=O)c2coc(COc3ccccc3)c2)n1
- AC50 [1]: 1.27 µM

Structure (SMILES): Cc1csc(NC(=O)c2ccc(CNc3ccccn3)o2)n1
- AC50 [1]: 7.55 µM

Structure (SMILES): CC(C)NC(=O)c1ccc(COc2ccccc2)o1
- activity change, negative = inhibition ([2]; at 19.5 µM (top of the series)): -15.6% (inactive)

Structure (SMILES): Cc1csc(NC(=O)c2ccc(COc3cccc(OC(F)(F)F)c3)o2)n1
- AC50 [1]: 0.162 µM

Structure (SMILES): Cc1cc(Br)ccc1OCC(=O)N/N=C/c1ccc[nH]1
- AC50 [1]: 3.22 µM

Structure (SMILES): CC(C)c1ccc(/C=C/C(=O)Nc2nc3ccccc3s2)cc1
- activity change, negative = inhibition ([2]; at 19.5 µM (top of the series)): -8.38% (inactive)

Structure (SMILES): Cc1csc(NC(=O)c2ccc(CCc3ccccc3)o2)n1
- AC50 [1]: 0.794 µM

Structure (SMILES): Cc1csc(NC(=O)c2ccc(CNc3ccccc3)o2)n1
- AC50 [1]: 0.38 µM

Structure (SMILES): COc1ccc2nc(NC(=O)c3ccc(COc4ccccc4)o3)sc2c1
- activity change, negative = inhibition ([2]; at 30 µM (top of the series)): -14.7% (inactive)

Structure (SMILES): Cc1csc(NC(=O)c2ccc(COc3cccc(S(C)(=O)=O)c3)o2)n1
- activity change, negative = inhibition ([2]; at 19.5 µM (top of the series)): -5.39% (inactive)

Structure (SMILES): COCc1ccc(C(=O)Nc2nc(C)cs2)o1
- activity change, negative = inhibition ([2]; at 19.5 µM (top of the series)): -7.05% (inactive)

Structure (SMILES): COc1ccc(Cl)c(OCc2ccc(C(=O)Nc3nc(C)cs3)o2)c1
- AC50 [1]: 0.08 µM

Structure (SMILES): Cc1cc(C)c(OCC(=O)N/N=C/c2ccc[nH]2)c(C)c1
- AC50 [1]: 4.45 µM
